How the values were obtained:
Assay type in all cases: ADME, organism-based
Details in all cases: in vivo
[1] = system: Spleen; assay: Biodistribution in male Sprague-Dawley rat spleen at 5 mg/kg, po administered as single dose measured after 4 hrs; parameters: dose 5 mg/kg, dosed compound name [14C]-apixaban, route oral
In short: (§1)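 [14C]apixaban (1.0 mg/mL, 20 μCi/mL) in 0.5% Tween 80 in Labrafil, given by oral gavage at 100 μCi/kg to male rats (225-252 g) fasted overnight through 4 h post-dose. One rat per time point. Carcasses frozen in hexane/dry ice and cut into 40 µm sagittal sections. QWBA read on phosphor plates against [14C]glucose standards, reported as µg eq/g. LLOQ 0.037 µg eq/g.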

[2] = system: Brain; assay: Biodistribution in pregnant Sprague-Dawley rat brain at 5 mg/kg, po administered as single dose measured after 8 hrs; parameters: dose 5 mg/kg, dosed compound name [14C]-apixaban, route oral
[3] = system: Harderian gland; assay: Biodistribution in female Sprague-Dawley rat harderian gland at 5 mg/kg, po administered as single dose measured after 24 hrs; parameters: dose 5 mg/kg, dosed compound name [14C]-apixaban, route oral
In short: (§2)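 Quantitative whole-body autoradiography was run after a single 5 mg/kg (100 μCi/kg) oral gavage to fasted female or pregnant SD rats, one rat per time point. Carcasses were frozen in hexane/dry ice, and 40 µm sagittal sections were dried at −20°C for at least 48 h. Sections were exposed to a phosphor plate alongside [14C]glucose standards (0.001–6.5 µCi/g). Results are µg eq/g, with LLOQ 0.037 µg eq/g.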

[4] = system: Rattus norvegicus; assay: Biodistribution in male Sprague-Dawley rat salivary gland at 5 mg/kg, po administered as single dose measured after 72 hrs; parameters: dose 5 mg/kg, dosed compound name [14C]-apixaban, route oral
In short: (§3)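 Fasted male SD rats (225-252 g) each received one oral gavage dose of [14C]apixaban, 5 mg/kg (100 μCi/kg), in 0.5% Tween 80/Labrafil vehicle. One rat was killed per time point, from 0.5 to 168 h. Frozen carcasses were cut into 40 µm sagittal whole-body sections and read by QWBA phosphor imaging against [14C]glucose calibrants. Results are in µg apixaban eq/g; BLQ <0.037 µg eq/g.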

[5] = system: Rattus norvegicus; assay: Biodistribution in male Sprague-Dawley rat bone marrow at 5 mg/kg, po administered as single dose measured after 4 hrs; parameters: dose 5 mg/kg, dosed compound name [14C]-apixaban, route oral
In short: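 Fasted male rats, 225-252 g, received [14C]apixaban by single oral gavage at 100 μCi/kg in 0.5% Tween 80/Labrafil. One rat was killed per time point and the carcass frozen. Tissue radioactivity was quantified by QWBA (40 µm sagittal sections, phosphor plate, [14C]glucose calibration) as µg eq apixaban/g, with LLOQ 0.037 μg eq/g.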

[6] = system: Plasma; assay: AUC (0 to infinity) in lactating Sprague-Dawley rat plasma at 5 mg/kg, po administered as single dose; parameters: time infinity, dose 5 mg/kg, dosed compound name [14C]-apixaban, route oral
In short: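 Fasted lactating SD rats received 5 mg/kg [14C]apixaban orally (formulation 5.0 mg/mL, 20 μCi/mL). Oxytocin was injected subcutaneously 15 min before collection, and 1 mL milk was taken under anesthesia by milking machine. Sampling was predose and at 0.5–24 h, 3 rats per time point. Plasma was obtained at 1300g for 10 min. Duplicate 50–100 µL aliquots were counted by LSC for 10 min. AUC was calculated in WinNonlin.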

[7] = system: Pancreas; assay: Biodistribution in pregnant Sprague-Dawley rat pancreas at 5 mg/kg, po administered as single dose measured after 0.5 hrs; parameters: dose 5 mg/kg, dosed compound name [14C]-apixaban, route oral
[8] = system: Rattus norvegicus; assay: Biodistribution in female Sprague-Dawley rat bone marrow at 5 mg/kg, po administered as single dose measured after 72 hrs; parameters: dose 5 mg/kg, dosed compound name [14C]-apixaban, route oral; in short: as §2
[9] = system: Brain; assay: Biodistribution in female Sprague-Dawley rat brain at 5 mg/kg, po administered as single dose measured after 8 hrs; parameters: dose 5 mg/kg, dosed compound name [14C]-apixaban, route oral
In short: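 [14C]Apixaban (1.0 mg/mL, 20 μCi/mL in 0.5% Tween 80 in Labrafil) given as a single oral gavage of 5 mg/kg (100 μCi/kg) to fasted female SD rats, one rat per time point. Carcasses were frozen in hexane/dry ice and cut into 40 µm sagittal sections for QWBA against [14C]glucose standards. Brain radioactivity is reported as µg eq/g, with LLOQ 0.037 µg eq/g.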

[10] = Drug level in lactating Sprague-Dawley rat milk at 5 mg/kg, po administered as single dose after 24 hrs; parameters: dose 5 mg/kg, dosed compound name [14C]-apixaban, route oral
[11] = system: Muscle tissue; assay: Biodistribution in male Sprague-Dawley rat muscle at 5 mg/kg, po administered as single dose measured after 24 hrs; parameters: dose 5 mg/kg, dosed compound name [14C]-apixaban, route oral; in short: as §1
[12] = system: Heart; assay: Biodistribution in pregnant Sprague-Dawley rat heart at 5 mg/kg, po administered as single dose measured after 0.5 hrs; parameters: dose 5 mg/kg, dosed compound name [14C]-apixaban, route oral
[13] = system: Muscle tissue; assay: Biodistribution in pregnant Sprague-Dawley rat muscle at 5 mg/kg, po administered as single dose measured after 24 hrs; parameters: dose 5 mg/kg, dosed compound name [14C]-apixaban, route oral
In short: (§4)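 Pregnant SD rats (270-319 g) were fasted overnight and given one oral gavage of 5 mg/kg (100 μCi/kg) in 0.5% Tween 80 in Labrafil. One rat was euthanized per time point (0.5, 1, 4, 8, 24, 48 h) and the carcass frozen. 40 µm sagittal sections were phosphor-imaged against [14C]glucose standards and results reported as µg eq/g; LLOQ 0.037 µg eq/g.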

[14] = system: Lung; assay: Biodistribution in male Sprague-Dawley rat lung at 5 mg/kg, po administered as single dose measured after 24 hrs; parameters: dose 5 mg/kg, dosed compound name [14C]-apixaban, route oral; in short: as §1
[15] = system: Harderian gland; assay: Biodistribution in male Sprague-Dawley rat harderian gland at 5 mg/kg, po administered as single dose measured after 24 hrs; parameters: dose 5 mg/kg, dosed compound name [14C]-apixaban, route oral; in short: as §3
[16] = Drug level in lactating Sprague-Dawley rat milk at 5 mg/kg, po administered as single dose after 12 hrs; parameters: dose 5 mg/kg, dosed compound name [14C]-apixaban, route oral
[17] = system: Blood; assay: AUC (0 to infinity) in pregnant Sprague-Dawley rat blood at 5 mg/kg, po administered as single dose; parameters: time infinity, dose 5 mg/kg, dosed compound name [14C]-apixaban, route oral
[18] = system: Rattus norvegicus; assay: Biodistribution in pregnant Sprague-Dawley rat pituitary gland at 5 mg/kg, po administered as single dose measured after 24 hrs; parameters: dose 5 mg/kg, dosed compound name [14C]-apixaban, route oral; in short: as §4
[19] = system: Rattus norvegicus; assay: Biodistribution in male Sprague-Dawley rat salivary gland at 5 mg/kg, po administered as single dose measured after 8 hrs; parameters: dose 5 mg/kg, dosed compound name [14C]-apixaban, route oral
[20] = system: Rattus norvegicus; assay: Biodistribution in pregnant Sprague-Dawley rat amnion at 5 mg/kg, po administered as single dose measured after 4 hrs; parameters: dose 5 mg/kg, dosed compound name [14C]-apixaban, route oral
[21] = system: Lung; assay: Biodistribution in male Sprague-Dawley rat lung at 5 mg/kg, po administered as single dose measured after 8 hrs; parameters: dose 5 mg/kg, dosed compound name [14C]-apixaban, route oral; in short: as §1
[22] = system: Adrenal gland; assay: Biodistribution in pregnant Sprague-Dawley rat adrenal gland at 5 mg/kg, po administered as single dose measured after 1 hr; parameters: dose 5 mg/kg, dosed compound name [14C]-apixaban, route oral
[23] = system: Thymus; assay: Biodistribution in male Sprague-Dawley rat thymus at 5 mg/kg, po administered as single dose measured after 8 hrs; parameters: dose 5 mg/kg, dosed compound name [14C]-apixaban, route oral
[24] = system: Lung; assay: Biodistribution in female Sprague-Dawley rat lung at 5 mg/kg, po administered as single dose measured after 8 hrs; parameters: dose 5 mg/kg, dosed compound name [14C]-apixaban, route oral
In short: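 [¹⁴C]Apixaban given by oral gavage at 5 mg/kg (100 μCi/kg) in 0.5% Tween 80 in Labrafil (1.0 mg/mL dosing solution) to rats fasted overnight through 4 h post-dose. One rat per time point; carcass frozen in hexane/dry ice. Quantitative whole-body autoradiography used 40 µm sagittal sections and a phosphor imaging plate calibrated with [¹⁴C]glucose standards (0.001–6.5 μCi/g). Read-out in µg eq apixaban/g; LLOQ 0.037 μg eq/g.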

[25] = system: Rattus norvegicus; assay: Biodistribution in male Sprague-Dawley rat pituitary gland at 5 mg/kg, po administered as single dose measured after 4 hrs; parameters: dose 5 mg/kg, dosed compound name [14C]-apixaban, route oral
[26] = system: Heart; assay: Biodistribution in female Sprague-Dawley rat heart at 5 mg/kg, po administered as single dose measured after 72 hrs; parameters: dose 5 mg/kg, dosed compound name [14C]-apixaban, route oral; in short: as §2

- Radiolabel recovery [1]: 0.28 ugequiv/g
- Radiolabel recovery [2]: < 0.037 ugequiv/g
- Radiolabel recovery [3]: Not detected assumed BLQ
- Radiolabel recovery [4]: Not detected assumed BLQ
- Radiolabel recovery [5]: 0.32 ugequiv/g
- AUC [6]: 3470 ngequiv.hr/g
- Radiolabel recovery [7]: 0.89 ugequiv/g
- Radiolabel recovery [8]: Not detected assumed BLQ
- Radiolabel recovery [9]: < 0.037 ugequiv/g
- Radiolabel recovery [10]: 0.31 µg/mL
- Radiolabel recovery [11]: < 0.037 ugequiv/g
- Radiolabel recovery [12]: 0.68 ugequiv/g
- Radiolabel recovery [13]: Not detected assumed BLQ
- Radiolabel recovery [14]: < 0.037 ugequiv/g
- Radiolabel recovery [15]: Not detected assumed BLQ
- Radiolabel recovery [16]: 3.61 µg/mL
- AUC [17]: 7200 ngequiv.hr/g
- Radiolabel recovery [19]: 0.13 ugequiv/g
- Radiolabel recovery [20]: 11.24 ugequiv/g
- Radiolabel recovery [21]: 0.14 ugequiv/g
- Radiolabel recovery [22]: 1.9 ugequiv/g
- Radiolabel recovery [23]: 0.06 ugequiv/g
- Radiolabel recovery [24]: 0.2 ugequiv/g
- Radiolabel recovery [25]: 0.37 ugequiv/g
- Radiolabel recovery [26]: Not detected assumed BLQ
Structure (SMILES): COc1ccc(-n2nc(C(N)=O)c3c2C(=O)N(c2ccc(N4CCCC[14C]4=O)cc2)CC3)cc1
- Radiolabel recovery [18]: Not sampled as not visualised in autoradiograph

From ChEMBL document CHEMBL3525963, “Tissue distribution and elimination of [14C]apixaban in rats” (Drug Metab Dispos, 2011)
